# Assay results gathered from unrelated publications.
# Lines come from different studies, so protocols differ.
# Target: TGF-beta receptor type-2 (TGFBR2, Homo sapiens, UniProt P37173)
Compound,test,conditions,measurement,value
N#CC1(c2ccccn2)CCN(Cc2cc(C(=O)O)c(=O)n3ccccc23)CC1,"cell-free assay, competition with immobilised ligand",1 µM,remaining binding,93%
COc1cc(Nc2ncc(F)c(Nc3ccc4c(n3)NC(=O)C(C)(C)O4)n2)cc(OC)c1OC,binding,10 µM,inhibition,75%
Nc1ncc(-c2nc(N3CCOCC3)nc(N3CCOCC3)n2)c(C(F)F)n1,"cell-free assay, competition with immobilised ligand",10 µM,remaining binding,69%
CC(C)(C)c1cc(C=C(C#N)C#N)cc(Br)c1O,"enzyme activity, inhibitor",0.5 µM,remaining activity,93.8%
Cc1nn(C)cc1-c1nc2c(N3CCN(Cc4ccc(Cl)cc4)CC3)c(Cl)cnc2[nH]1,"binding, competition with immobilised ligand",1 µM,remaining binding,100%
Cn1cncc1[C@](O)(COc1ccc(C#N)cc1-c1ccc(OC(F)(F)F)cc1)c1ccc(C#N)cc1,"cell-free assay, competition with immobilised ligand",1 µM,remaining binding,100%
O=c1[nH]c2ccccc2n1C1CCN(Cc2ccc(-c3[nH]c4cc5ncnc5cc4nc3-c3ccccc3)cc2)CC1,cell-free assay,0.5 µM,remaining signal,95.5%
COc1ncccc1-c1cnn2ccc(N3CCN(C(=O)OC(C)C)CC3)nc12,"binding, competition with immobilised ligand",1 µM,remaining binding,100%
